From PMC11245987 (Computational and Structural Biotechnology Journal, 2024) come the findings set out here.

A value given as a limit tells only on which side of the number the result lay.

Assay [1] concerns the target T1, CTSL (Homo sapiens, UniProt P07711). Briefly: CTSL activity test, cell-free system. The conditions noted are these: for inhibition at 100 µM: read-out: inhibition of CTSL. It is filed as biochemical.
Assay [2] addresses T1, CTSL. In words: Enzyme kinetics of CTSL. It is filed as biochemical. The conditions noted are these: for inhibition mechanism: 6.25 µM to 100 µM, both Km and Vmax decreased. In outline: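 A standard-curve conversion factor turned signal into velocity. Values were corrected by subtracting the […] and fitted to Michaelis-Menten. Lineweaver–Burk plots gave the inhibition mechanism. Mean ± SEM.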

What is called inhibition is the drop in the measured response relative to a control, in per cent. Usually IC50 stands for the point on the concentration scale where inhibition reaches its midpoint. Low readings indicate greater potency in that assay, high ones weaker potency in that assay.

T1 sequence (P07711 114-288 limits assumed): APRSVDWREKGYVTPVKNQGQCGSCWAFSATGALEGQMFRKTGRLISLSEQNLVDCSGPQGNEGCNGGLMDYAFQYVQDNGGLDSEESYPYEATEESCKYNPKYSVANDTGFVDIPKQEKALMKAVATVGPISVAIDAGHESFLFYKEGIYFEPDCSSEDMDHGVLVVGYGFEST
T1 sequence (P07711 292-333 limits assumed): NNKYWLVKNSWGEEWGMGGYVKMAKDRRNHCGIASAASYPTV

With `O=C(N[C@H](COC(=O)[C@H](Cc1ccccc1)NC(=O)c1ccccc1)Cc1ccccc1)c1ccccc1` [Asperphenamate], on CTSL [1], the inhibition at 100 µM was more than 90%.
The same measure, in the same setting: the value for `O=C(/C=C/c1ccc(O)cc1)c1c(O)cc(O)cc1O` [Naringenin chalcone] was more than 90%; that for `COc1cc(O)c(C(=O)/C=C/c2ccccc2)c(OC)c1` [Flavokawain B] was more than 90%.
As to `CC1=CC(=O)c2c(O)cccc2C1=O` [Plumbagin], on CTSL [1], the IC50 was 31.3 µM. Besides, at CTSL [1], the inhibition at 100 µM was more than 90%. Also, the inhibition mechanism entry at CTSL [2] is listed as “uncompetitive inhibition mechanism”. Moreover, the Vmax worked out at 321.7 ± 13.9 Rlu/min at CTSL [2] (inhibitor 6.25 μM); 277.5 ± 15.6 Rlu/min on CTSL [2] (inhibitor 12.5 μM); 270.5 ± 11.2 Rlu/min on CTSL [2] (inhibitor 25 μM); 216.8 ± 20.5 Rlu/min on CTSL [2] (inhibitor 50 μM); 12.3 ± 2.4 Rlu/min at CTSL [2] (inhibitor 100 μM).
With `Cc1c(O)c(C)c2c(c1O)C(=O)C[C@@H](c1ccc(O)cc1)O2` [Farrerol], the inhibition at 100 µM on CTSL [1] was more than 90%.
With `COc1cc(O)cc(O)c1C(=O)/C=C/c1ccccc1` [(E)-Cardamonin], on CTSL [1], the inhibition at 100 µM was more than 90%.
The compound `CC1(C)CCC2=C(O1)c1ccccc1C(=O)C2=O` [Beta-Lapachone] showed a half-maximal inhibitory concentration (IC50) at CTSL [1] of 9.6 µM. Moreover, on CTSL [1], the inhibition at 100 µM was more than 90%. Also, the inhibition mechanism result at CTSL [2] was “uncompetitive inhibition mechanism”. Also, the Vmax was determined as 194.8 ± 9.2 Rlu/min at CTSL [2] (inhibitor 6.25 μM); 181.3 ± 32.9 Rlu/min on CTSL [2] (inhibitor 12.5 μM); 136.9 ± 27.6 Rlu/min at CTSL [2] (inhibitor 25 μM); 103.1 ± 2.2 Rlu/min on CTSL [2] (inhibitor 50 μM); 39.9 ± 0.2 Rlu/min on CTSL [2] (inhibitor 100 μM).
Take `O=CCc1ccccc1` [Phenylacetaldehyde]: at CTSL [1], the inhibition at 100 µM was more than 90%.
